# Results taken from article PMC9918595 (Molecular imaging and biology, 2022).
# Several values for one entry are separate records, joined by “and”; a condition that tells them apart may be missing. Identical values can stand only once. Entries after “also recorded” stand apart in the source; their conditions may differ. Like-named read-outs stand apart in the source and are kept apart here.
# How the values were obtained:
# [1] = in vivo studies; cited from earlier work
# [2] = system: wide range of molecular targets including ion channels (TRPV, TRPM), receptors (dopamine D1 and D2, NMDA, TNF-α) and enzymes (acetylcholinesterase, tyrosine …); details: patch clamp assay; cited from earlier work
# human TRPC5 [3] = details: whole-cell manual patched clamp assay; cited from earlier work
# human TRPC5 [4] = details: calcium flux assay; cited from earlier work
# TRPC5 [5] = target: T1, TRPC5 (Rattus norvegicus, UniProt Q8VD38); assay: In vitro autoradiography study of the rat brain; format: binding, Sprague Dawley rats
# T1 sequence (Q8VD38 1-974): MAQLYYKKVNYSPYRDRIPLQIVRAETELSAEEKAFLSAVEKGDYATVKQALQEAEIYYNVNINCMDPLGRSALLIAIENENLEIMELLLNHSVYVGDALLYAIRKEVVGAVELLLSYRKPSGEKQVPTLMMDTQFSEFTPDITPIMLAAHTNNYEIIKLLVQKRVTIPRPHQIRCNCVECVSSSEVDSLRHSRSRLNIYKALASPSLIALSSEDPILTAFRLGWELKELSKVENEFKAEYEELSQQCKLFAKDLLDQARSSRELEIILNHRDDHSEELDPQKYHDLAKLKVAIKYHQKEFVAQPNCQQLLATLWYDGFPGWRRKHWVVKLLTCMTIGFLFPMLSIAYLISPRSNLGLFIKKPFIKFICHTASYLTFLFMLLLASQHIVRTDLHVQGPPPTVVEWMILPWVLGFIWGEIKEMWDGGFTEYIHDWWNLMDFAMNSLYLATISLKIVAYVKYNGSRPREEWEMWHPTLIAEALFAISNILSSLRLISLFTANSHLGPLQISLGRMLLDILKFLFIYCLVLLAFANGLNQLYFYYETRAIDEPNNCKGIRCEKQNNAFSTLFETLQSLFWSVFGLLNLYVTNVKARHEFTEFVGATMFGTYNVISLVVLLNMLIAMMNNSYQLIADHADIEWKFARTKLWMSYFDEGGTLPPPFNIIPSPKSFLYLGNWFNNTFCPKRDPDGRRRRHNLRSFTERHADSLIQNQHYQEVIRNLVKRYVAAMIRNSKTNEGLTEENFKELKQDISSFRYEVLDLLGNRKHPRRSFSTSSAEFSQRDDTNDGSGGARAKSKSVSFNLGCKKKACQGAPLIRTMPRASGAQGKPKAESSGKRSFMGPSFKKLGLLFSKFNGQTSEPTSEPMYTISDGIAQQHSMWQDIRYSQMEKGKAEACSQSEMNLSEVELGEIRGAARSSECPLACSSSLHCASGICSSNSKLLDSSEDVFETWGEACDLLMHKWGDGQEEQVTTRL
# [6] = LogD7.4 measurement, shake flask method; format: physicochemical; details: n-octanol / PBS pH 7.4, n = 3
# [7] = Solubility of the radiotracer in dose formulation; format: physicochemical
# [8] = Ex vivo biodistribution study; format: in vivo, Sprague Dawley rats; details: for Tracer uptake, Blood / Tracer uptake, Brain / Tracer uptake, Fat / Tracer uptake, Heart / Tracer uptake, Kidney / Tracer uptake, Lung / Tracer uptake, Muscle / Tracer uptake, Pancreas / Tracer uptake, Small intestine / Tracer uptake, Spleen / Tracer uptake, Thymus / Tracer uptake, Liver: iv, n = 4
# TRPC5 [9] = assay: MicroPET brain study of the nonhuman primate; format: in vivo, cynomolgus macaques
# Outline: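 Adult male cynomolgus macaques (9–10 kg), two tracer scans in each of two animals; fasted 12 h, ketamine (10–20 mg kg−1) plus glycopyrrolate ([…]) i.m., intubated, 0.8–2.0% isoflurane/oxygen. Venous catheter; 10 min positioning and 45 min attenuation transmission scans. IV bolus ~0.35 GBq (injected mass ~4.2 μg); 0–120 min dynamic scan (3×1, 4×2, 3×3, 20×5 min frames).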
# TRPC5 [10] = format: in vivo, 129S1/SvImJ mice; details: 129S1/SvImJ TRPC5 knockout mice
# TRPC5 [11] = target: T2, TRPC5 (Mus musculus, UniProt Q9QX29); format: in vivo, 129S1/SvImJ mice; details: 129S1/SvImJ wild-type mice
# T2 sequence (Q9QX29 1-975): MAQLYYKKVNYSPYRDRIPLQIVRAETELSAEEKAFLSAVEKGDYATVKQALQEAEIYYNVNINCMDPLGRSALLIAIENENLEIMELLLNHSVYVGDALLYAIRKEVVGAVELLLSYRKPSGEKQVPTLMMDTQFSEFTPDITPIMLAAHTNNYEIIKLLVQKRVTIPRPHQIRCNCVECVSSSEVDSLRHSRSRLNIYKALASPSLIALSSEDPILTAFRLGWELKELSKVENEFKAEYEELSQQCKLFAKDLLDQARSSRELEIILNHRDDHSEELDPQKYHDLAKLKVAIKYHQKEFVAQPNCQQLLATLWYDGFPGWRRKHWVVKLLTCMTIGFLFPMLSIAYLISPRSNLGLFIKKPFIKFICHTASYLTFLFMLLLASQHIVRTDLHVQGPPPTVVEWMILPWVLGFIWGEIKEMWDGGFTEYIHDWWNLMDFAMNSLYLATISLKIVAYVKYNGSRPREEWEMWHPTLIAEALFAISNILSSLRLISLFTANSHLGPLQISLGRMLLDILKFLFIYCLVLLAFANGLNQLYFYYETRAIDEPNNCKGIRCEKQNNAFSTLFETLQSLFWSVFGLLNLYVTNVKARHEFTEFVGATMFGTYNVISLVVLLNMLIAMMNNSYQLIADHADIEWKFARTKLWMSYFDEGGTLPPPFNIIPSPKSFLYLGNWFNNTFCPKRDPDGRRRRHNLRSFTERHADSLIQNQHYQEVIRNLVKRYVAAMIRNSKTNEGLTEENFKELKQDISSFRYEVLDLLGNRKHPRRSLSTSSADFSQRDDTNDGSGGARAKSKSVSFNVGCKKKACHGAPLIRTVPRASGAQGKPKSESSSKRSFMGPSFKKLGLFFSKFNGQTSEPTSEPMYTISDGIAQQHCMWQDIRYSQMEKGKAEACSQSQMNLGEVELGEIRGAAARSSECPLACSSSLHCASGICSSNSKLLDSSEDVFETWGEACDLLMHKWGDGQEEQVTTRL
compound,measurement,setting,value
Cn1c(=O)n(CCCO)c(=O)c2c1nc(Oc1cccc(Cl)c1)n2Cc1ccc(Cl)cc1 [HC070],anxiolytic and antidepressant function,[1],carries anxiolytic and antidepressant function
same,oral bioavailability,[1],orally bioavailable
same,selectivity over a wide range of molecular targets,[2],at least 400 fold
same,IC50,human TRPC5 [3],0.52 nM
same,IC50,human TRPC5 [4],9.3 nM
Cn1c(=O)n(CCCO)c(=O)c2c1nc(Oc1cccc(OC(F)(F)F)c1)n2Cc1ccc(Cl)cc1 [HC608],blocking of [^11C]HC070 binding in rat brain sections,TRPC5 [5]; cold blocker at 1 μM,significantly reduced binding; also recorded: able to reduce the radioactivity signal in the tissue slides very well; also recorded: significantly blocked
[11CH3]n1c(=O)n(CCCO)c(=O)c2c1nc(Oc1cccc(Cl)c1)n2Cc1ccc(Cl)cc1 [[^11C]HC070],logD7.4,[6],1.08 ± 0.04
same,solubility,"[7]; dose formulation, ethanol/saline",good solubility; also recorded: improved solubility in ethanol/saline medium
same,residue retaining inside surface of a glass vial or a syringe,[7]; dose solution without Kolliphor HS15,little percentage of retaining was detected
same,brain uptake ratio from 5 min to 60 min,"[8]; SD rats, 5 min/60 min",4.5
same,"Tracer uptake, Blood","[8]; SD rats, 5 min post injection",0.13±0.02 %I.D./gram
same,"Tracer uptake, Brain","[8]; SD rats, 5 min post injection",0.47±0.10 %I.D./gram
same,"Tracer uptake, Fat","[8]; SD rats, 5 min post injection",0.07±0.02 %I.D./gram
same,"Tracer uptake, Heart","[8]; SD rats, 5 min post injection",0.94±0.12 %I.D./gram
same,"Tracer uptake, Kidney","[8]; SD rats, 5 min post injection",1.28±0.28 %I.D./gram
same,"Tracer uptake, Lung","[8]; SD rats, 5 min post injection",0.72±0.07 %I.D./gram
same,"Tracer uptake, Muscle","[8]; SD rats, 5 min post injection",0.12±0.01 %I.D./gram
same,"Tracer uptake, Pancreas","[8]; SD rats, 5 min post injection",1.33±0.30 %I.D./gram
same,"Tracer uptake, Small intestine","[8]; SD rats, 5 min post injection",1.16±0.11 %I.D./gram
same,"Tracer uptake, Spleen","[8]; SD rats, 5 min post injection",0.73±0.17 %I.D./gram
same,"Tracer uptake, Thymus","[8]; SD rats, 5 min post injection",0.47±0.08 %I.D./gram
same,"Tracer uptake, Blood","[8]; SD rats, 30 min post injection",0.12±0.02 %I.D./gram
same,"Tracer uptake, Brain","[8]; SD rats, 30 min post injection",0.18±0.01 %I.D./gram
same,"Tracer uptake, Fat","[8]; SD rats, 30 min post injection",0.31±0.09 %I.D./gram
same,"Tracer uptake, Heart","[8]; SD rats, 30 min post injection",0.33±0.03 %I.D./gram
same,"Tracer uptake, Kidney","[8]; SD rats, 30 min post injection",0.46±0.03 %I.D./gram
same,"Tracer uptake, Liver","[8]; SD rats, 30 min post injection",1.70±0.18 %I.D./gram
same,"Tracer uptake, Lung","[8]; SD rats, 30 min post injection",0.41±0.07 %I.D./gram
same,"Tracer uptake, Muscle","[8]; SD rats, 30 min post injection",0.17±0.02 %I.D./gram
same,"Tracer uptake, Pancreas","[8]; SD rats, 30 min post injection",0.47±0.01 %I.D./gram
same,"Tracer uptake, Small intestine","[8]; SD rats, 30 min post injection",3.01±0.23 %I.D./gram
same,"Tracer uptake, Spleen","[8]; SD rats, 30 min post injection",0.20±0.02 %I.D./gram
same,"Tracer uptake, Thymus","[8]; SD rats, 30 min post injection",0.24±0.02 %I.D./gram
same,"Tracer uptake, Blood","[8]; SD rats, 60 min post injection",0.12±0.01 %I.D./gram
same,"Tracer uptake, Brain","[8]; SD rats, 60 min post injection",0.09±0.02 %I.D./gram
same,"Tracer uptake, Fat","[8]; SD rats, 60 min post injection",0.35±0.12 %I.D./gram
same,"Tracer uptake, Heart","[8]; SD rats, 60 min post injection",0.20±0.03 %I.D./gram
same,"Tracer uptake, Kidney","[8]; SD rats, 60 min post injection",0.33±0.05 %I.D./gram
same,"Tracer uptake, Liver","[8]; SD rats, 60 min post injection",1.88±0.13 %I.D./gram
same,"Tracer uptake, Lung","[8]; SD rats, 60 min post injection",0.23±0.07 %I.D./gram
same,"Tracer uptake, Muscle","[8]; SD rats, 60 min post injection",0.13±0.02 %I.D./gram
same,"Tracer uptake, Pancreas","[8]; SD rats, 60 min post injection",0.33±0.06 %I.D./gram
same,"Tracer uptake, Small intestine","[8]; SD rats, 60 min post injection",3.01±1.71 %I.D./gram
same,"Tracer uptake, Spleen","[8]; SD rats, 60 min post injection",0.13±0.01 %I.D./gram
same,"Tracer uptake, Thymus","[8]; SD rats, 60 min post injection",0.13±0.03 %I.D./gram
same,clearance from plasma,"[8]; rats, ex vivo distribution",cleared from plasma primarily through hepatobiliary metabolism
same,regional accumulation in rat brain sections,"TRPC5 [5]; 1.11 MBq/slide, room temperature, 30 min","highest accumulation in the TRPC5-enriched colliculus, striatum, cortex, and thalamus regions"
same,binding specificity in rat brain sections,TRPC5 [5]; autoradiography with HC608 block,specifically binds TRPC5 sites in rat brain sections
same,"regional brain uptake, prefrontal cortex (SUV)","TRPC5 [9]; macaque, highest regional radioactivity",2.88
same,fold higher brain uptake compared with [^11C]HC608,"TRPC5 [9]; macaque, initial time (5 min), average",2.4 fold
same,time of maximum brain uptake post-injection,TRPC5 [9]; male cynomolgus macaque,3 to 5 min
same,maximum total brain uptake (SUV),"TRPC5 [9]; male cynomolgus macaque, iv, 0-120 min dynamic PET",~ 2.2 and 2.2
same,time of peak brain uptake,TRPC5 [10],≤ 2 min
same,time of peak brain uptake,TRPC5 [11],~ 1.0 min
same,peak brain uptake (SUV),"TRPC5 [11]; iv, 0-60 min dynamic PET, n = 3",1.13 and ~ 1.13 and 1.13 ± 0.08
